The source made the active and inactive calls. The rule behind the calls is not given here.
Assays:
[1] = biological target: T1, Urokinase-type plasminogen activator (Homo sapiens, UniProt P00749); test: Inhibition of human uPA using pyro-Glu-Gly-Arg-pNA as substrate assessed as para-nitroaniline release from substrate measured for 5 mins by spectrophotometric assay
[2] = biological target: T2, Tissue-type plasminogen activator (Homo sapiens, UniProt P00750); test: Inhibition of recombinant human tPA using H-D-Ile-Pro-L-Arg-pNA-2HCl as substrate at 100 uM measured for 5 mins by spectrophotometric assay
Target sequence in this assay (P00750 36-562 limits assumed): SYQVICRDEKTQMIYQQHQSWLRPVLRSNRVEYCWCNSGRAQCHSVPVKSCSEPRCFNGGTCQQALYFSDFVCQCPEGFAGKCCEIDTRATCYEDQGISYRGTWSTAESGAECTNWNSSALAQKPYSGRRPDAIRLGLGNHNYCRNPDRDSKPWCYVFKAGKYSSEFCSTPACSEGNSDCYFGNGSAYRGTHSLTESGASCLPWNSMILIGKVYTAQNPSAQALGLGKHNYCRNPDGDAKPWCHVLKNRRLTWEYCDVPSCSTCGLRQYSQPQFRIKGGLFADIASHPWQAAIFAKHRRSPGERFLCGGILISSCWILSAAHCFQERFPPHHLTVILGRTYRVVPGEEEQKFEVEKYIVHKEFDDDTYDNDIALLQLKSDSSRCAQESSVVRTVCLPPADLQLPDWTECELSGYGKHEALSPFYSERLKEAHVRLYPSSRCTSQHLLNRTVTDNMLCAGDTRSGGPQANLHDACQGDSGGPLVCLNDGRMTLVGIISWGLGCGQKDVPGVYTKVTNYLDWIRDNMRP

[3] = biological target: T3, Plasma kallikrein (Homo sapiens, UniProt P03952); test: Inhibition of human plasma kallikrein using D-Pro-Phe-Arg-pNA-2HCl as substrate at 100 uM measured for 5 mins by spectrophotometric assay; assay type: cell-free
T3 sequence (P03952 20-390 limits assumed): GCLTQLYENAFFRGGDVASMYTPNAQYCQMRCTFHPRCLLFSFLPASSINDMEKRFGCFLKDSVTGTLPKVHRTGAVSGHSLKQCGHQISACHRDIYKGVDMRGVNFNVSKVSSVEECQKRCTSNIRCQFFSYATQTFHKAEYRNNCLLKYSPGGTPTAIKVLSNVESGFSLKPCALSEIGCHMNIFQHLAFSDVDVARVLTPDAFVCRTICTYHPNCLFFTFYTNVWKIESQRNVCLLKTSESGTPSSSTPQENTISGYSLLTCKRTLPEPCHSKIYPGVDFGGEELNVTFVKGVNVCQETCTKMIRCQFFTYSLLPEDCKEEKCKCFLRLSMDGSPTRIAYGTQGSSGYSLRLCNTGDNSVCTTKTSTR
T3 sequence (P03952 391-638 limits assumed): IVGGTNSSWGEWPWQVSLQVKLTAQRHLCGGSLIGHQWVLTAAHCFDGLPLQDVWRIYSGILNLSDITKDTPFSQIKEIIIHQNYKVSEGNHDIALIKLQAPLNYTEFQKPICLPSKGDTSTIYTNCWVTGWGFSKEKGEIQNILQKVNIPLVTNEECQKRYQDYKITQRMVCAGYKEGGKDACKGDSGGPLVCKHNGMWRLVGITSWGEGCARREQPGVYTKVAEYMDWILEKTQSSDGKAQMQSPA
How it was run: (§1)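 Human plasma kallikrein, chromogenic substrate CS-31(02) (Km 269 μM) at 269 μM in assay. 50 mM HEPES at pH 7.4. Absorbance at 405 nm over 5 min at 37 °C, duplicates.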

[4] = biological target: T4, Plasminogen (Homo sapiens, UniProt P00747); test: Inhibition of human plasma plasmin using pyroGlu-Pro-Arg-pNA-HCl as substrate at 100 uM measured for 5 mins by spectrophotometric assay; assay type: cell-free
T4 sequence (P00747 97-580 limits assumed): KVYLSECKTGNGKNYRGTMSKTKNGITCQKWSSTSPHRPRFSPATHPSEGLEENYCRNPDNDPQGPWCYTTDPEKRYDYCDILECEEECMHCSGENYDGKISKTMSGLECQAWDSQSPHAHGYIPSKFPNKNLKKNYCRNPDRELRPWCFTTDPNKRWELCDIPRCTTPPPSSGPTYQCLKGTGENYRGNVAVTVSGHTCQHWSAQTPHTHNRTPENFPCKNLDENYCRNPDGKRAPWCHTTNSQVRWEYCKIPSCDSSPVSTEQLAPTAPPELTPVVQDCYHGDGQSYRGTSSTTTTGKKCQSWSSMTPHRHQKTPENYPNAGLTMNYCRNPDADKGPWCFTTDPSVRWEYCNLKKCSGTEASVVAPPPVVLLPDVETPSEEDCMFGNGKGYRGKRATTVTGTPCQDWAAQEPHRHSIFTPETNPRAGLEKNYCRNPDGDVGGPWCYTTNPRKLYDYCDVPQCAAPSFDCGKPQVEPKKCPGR
T4 sequence (P00747 581-810 limits assumed): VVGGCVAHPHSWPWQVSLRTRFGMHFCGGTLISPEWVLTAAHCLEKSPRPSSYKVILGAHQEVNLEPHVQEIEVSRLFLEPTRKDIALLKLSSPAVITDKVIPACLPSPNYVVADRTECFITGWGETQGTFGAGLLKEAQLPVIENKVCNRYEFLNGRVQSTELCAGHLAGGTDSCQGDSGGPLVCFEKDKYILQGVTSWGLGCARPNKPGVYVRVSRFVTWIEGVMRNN
How it was run: (§2)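 Plasmin purified from human plasma. Substrate pyroGlu-Pro-Arg-pNA (CS-21(66), Km 400 μM) at 400 μM in assay. HEPES pH 7.0, 37 °C, absorbance at 405 nm followed for 5 min, duplicates.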

[5] = biological target: T5, Coagulation factor X (Homo sapiens, UniProt P00742); test: Inhibition of purified human factor 10a using Suc-Ile-Glu(yPip)-GlyArg-pNa-HCl as substrate at 100 uM measured for 5 mins by spectrophotometric assay
T5 sequence (P00742 41-179 limits assumed): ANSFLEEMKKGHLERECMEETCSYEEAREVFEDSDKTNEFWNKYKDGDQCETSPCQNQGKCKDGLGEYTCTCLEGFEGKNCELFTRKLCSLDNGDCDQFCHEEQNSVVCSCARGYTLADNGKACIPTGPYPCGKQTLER
T5 sequence (P00742 235-488 limits assumed): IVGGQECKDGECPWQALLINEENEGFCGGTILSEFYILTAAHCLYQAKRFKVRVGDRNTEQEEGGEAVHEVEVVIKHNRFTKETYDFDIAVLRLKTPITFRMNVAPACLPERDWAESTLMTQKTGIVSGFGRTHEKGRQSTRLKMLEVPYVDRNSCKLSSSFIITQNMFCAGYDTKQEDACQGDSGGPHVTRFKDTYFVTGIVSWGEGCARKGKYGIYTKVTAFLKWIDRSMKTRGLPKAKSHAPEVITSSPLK
How it was run: (§3)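 Purified human factor Xa, substrate Suc-Ile-Glu(γPip)-Gly-Arg-pNA (CS-11(32)) at 411 μM in assay. HEPES pH 8.2. Read at 405 nm for 5 min at 37 °C, duplicate wells.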

[6] = biological target: T6, Coagulation factor VII (Homo sapiens) (UniProt P08709); test: Inhibition of purified human factor 7a using MeSO2-Cha-Abu-Arg-pNA as substrate at 100 uM measured for 5 mins by spectrophotometric assay
T6 sequence (whole entry): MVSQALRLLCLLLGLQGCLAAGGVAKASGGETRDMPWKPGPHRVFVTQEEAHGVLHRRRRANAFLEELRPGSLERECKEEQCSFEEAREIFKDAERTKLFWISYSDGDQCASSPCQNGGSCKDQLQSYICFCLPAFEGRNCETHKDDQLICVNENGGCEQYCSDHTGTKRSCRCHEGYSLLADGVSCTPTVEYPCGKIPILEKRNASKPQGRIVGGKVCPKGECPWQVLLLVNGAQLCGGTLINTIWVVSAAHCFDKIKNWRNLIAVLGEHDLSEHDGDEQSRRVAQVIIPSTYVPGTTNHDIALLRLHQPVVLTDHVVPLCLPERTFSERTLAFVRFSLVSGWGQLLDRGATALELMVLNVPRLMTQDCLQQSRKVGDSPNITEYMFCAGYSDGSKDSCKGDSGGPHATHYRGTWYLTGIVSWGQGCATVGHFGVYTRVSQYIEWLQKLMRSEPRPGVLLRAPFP
How it was run: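 Purified human plasma FVIIa with tissue factor (Innovin) present. MeSO2-Cha-Abu-Arg-pNA at 800 μM in assay. Buffer 50 mM HEPES pH 7.5, 100 mM NaCl, 5 mM CaCl2, 0.1% BSA.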

[7] = Inhibition of bovine pancreatic trypsin using Nalpha-benzoyl-D,L-Arg-pNA-HCl as substrate measured for 5 mins by spectrophotometric assay; design: species or system Bos taurus
[8] = biological target: T7, Prothrombin (Homo sapiens, UniProt P00734); test: Inhibition of human plasma thrombin using pyroGlu-Pro-Arg-pNA-HCl as substrate at 100 uM measured for 5 mins by spectrophotometric assay; assay type: cell-free
How it was run: (§4)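 Thrombin from human plasma with pyroGlu-Pro-Arg-pNA (CS-21(66), Km 400 μM) at 415 μM in assay. 50 mM HEPES pH 8.2. pNA release at 405 nm over 5 min at 37 °C, in duplicate.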

[9] = biological target: T1, Urokinase-type plasminogen activator; test: Reversible inhibition of human uPA using pyro-Glu-Gly-Arg-pNA as substrate assessed as para-nitroaniline release from substrate measured for 5 mins by spectrophotometry based enzyme kinetics assay
[10] = biological target: T1, Urokinase-type plasminogen activator; test: Slow dissociating inhibition of human uPA using pyro-Glu-Gly-Arg-pNA as substrate assessed as para-nitroaniline release from substrate measured for 5 mins by spectrophotometry based enzyme kinetics assay
[11] = species on record: Bos taurus; test: Inhibition of bovine pancreatic trypsin using Na-benzoyl-D,L-Arg-pNA-HCl as substrate at 100 uM measured for 5 mins by spectrophotometric assay
[12] = biological target: T1, Urokinase-type plasminogen activator; test: Tight binding inhibition of human uPA using pyro-Glu-Gly-Arg-pNA as substrate assessed as para-nitroaniline release from substrate measured for 5 mins by spectrophotometry based enzyme kinetics assay
[13] = biological target: T5, Coagulation factor X; test: Inhibition of purified human factor 10a using Suc-Ile-Glu(gammaPip)-GlyArg-pNa-HCl as substrate measured for 5 mins by spectrophotometric assay; how it was run: as §3
[14] = biological target: T4, Plasminogen; test: Inhibition of human plasma plasmin using pyroGlu-Pro-Arg-pNA-HCl as substrate measured for 5 mins by spectrophotometric assay; assay type: cell-free; how it was run: as §2
[15] = biological target: T7, Prothrombin; test: Inhibition of human plasma thrombin using pyroGlu-Pro-Arg-pNA-HCl as substrate measured for 5 mins by spectrophotometric assay; assay type: cell-free; how it was run: as §4
[16] = biological target: T2, Tissue-type plasminogen activator; test: Inhibition of recombinant human tPA using H-D-Ile-Pro-L-Arg-pNA-2HCl as substrate measured for 5 mins by spectrophotometric assay
Target sequence in this assay (P00750 whole entry): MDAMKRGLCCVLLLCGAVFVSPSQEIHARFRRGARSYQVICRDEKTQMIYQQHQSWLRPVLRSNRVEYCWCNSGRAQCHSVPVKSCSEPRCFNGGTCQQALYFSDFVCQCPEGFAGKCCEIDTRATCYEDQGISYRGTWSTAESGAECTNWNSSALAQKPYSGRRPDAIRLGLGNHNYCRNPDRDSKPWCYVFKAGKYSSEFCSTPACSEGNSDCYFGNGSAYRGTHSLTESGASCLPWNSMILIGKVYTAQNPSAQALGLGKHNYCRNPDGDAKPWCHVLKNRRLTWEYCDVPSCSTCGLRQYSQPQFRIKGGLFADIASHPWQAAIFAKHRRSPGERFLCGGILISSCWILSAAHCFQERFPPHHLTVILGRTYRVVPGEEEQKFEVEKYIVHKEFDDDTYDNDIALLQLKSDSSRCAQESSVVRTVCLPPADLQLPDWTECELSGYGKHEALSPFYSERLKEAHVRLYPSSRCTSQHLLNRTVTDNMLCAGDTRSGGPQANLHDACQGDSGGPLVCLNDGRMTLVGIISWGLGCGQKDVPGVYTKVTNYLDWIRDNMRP

[17] = biological target: T3, Plasma kallikrein; test: Inhibition of human plasma kallikrein using D-Pro-Phe-Arg-pNA-2HCl as substrate measured for 5 mins by spectrophotometric assay; assay type: cell-free; how it was run: as §1

IC50 [1] [µM] | inhibition [2] [%] | inhibition [3] [%] | inhibition [4] [%] | inhibition [6] [%] | inhibition [8] [%] | Structure (SMILES) | further results
200 | – | – | – | – | – | N=C(N)Nc1ccc(CNc2c(-c3cccnc3)nc3ccc(C(F)(F)F)cn23)cc1 | –
23.9 | – | – | – | – | – | Cc1ccc2nc(-c3cccnc3)c(NCc3ccc(NC(=N)N)cc3)n2c1 | –
9.04 | 33.6 | 39.4 | 29.8 | 2.5 | 23 | N=C(N)Nc1ccc(CNc2cnc3ccccn23)cc1 | inhibition [5]: 42%; IC50 [7]: 115 µM
0.254 | 11.9 | 0 | 8.3 | 4.2 | 19.5 | N=C(N)Nc1ccc(CNc2cnc3cc(C(=O)NCc4ccc(F)cc4)ccn23)cc1 | inhibition [9]: Active; inhibition [10]: Active; inhibition [5]: 45.7%; inhibition [11]: 43.2%; inhibition [12]: Active
6.89 | – | – | – | – | – | CCCCNC(=O)c1ccn2c(NCc3ccc(NC(=N)N)cc3)c(-c3cccnc3)nc2c1 | –
250 | – | – | – | – | – | Clc1ccc(OCCNc2cnc3ccccn23)c(Cl)c1 | –
26.9 | – | – | – | – | – | N=C(N)Nc1ccc(CNc2c(-c3cccnc3)nc3cc(C(=O)O)ccn23)cc1 | –
0.366 | 0 | 0 | 15.6 | 5 | 4.7 | N=C(N)Nc1ccc(CNc2cnc3cc(C(=O)NCCO)ccn23)cc1 | inhibition [9]: Active; inhibition [10]: Active; IC50 [13]: 51.6 µM; inhibition [11]: 43.3%; inhibition [12]: Active
0.184 | 0 | 0 | 3.3 | 2.6 | 8 | N=C(N)Nc1ccc(CNc2cnc3cc(C(=O)NC4CC4)ccn23)cc1 | inhibition [9]: Active; inhibition [10]: Active; inhibition [5]: 45.4%; inhibition [11]: 46%; inhibition [12]: Active
100 | – | – | – | – | – | N=C(N)Nc1ccc(CNc2c(-c3cccc(F)c3)nc3ccccn23)cc1 | –
> 500 | – | – | – | – | – | NCc1ccc(Nc2cnc3ccccn23)cc1 | –
150 | – | – | – | – | – | CCc1nc2ccccn2c1NCCc1ccc(NC(=N)N)cc1 | –
250 | – | – | – | – | – | N=C(N)Nc1ccc(CNc2c(C3CCNCC3)nc3ccccn23)cc1 | –
0.431 | – | – | – | – | – | CCOC(=O)c1ccc(OC(=O)CCCCCNC(=N)N)cc1 [GABEXATE] | IC50 [13]: 4.61 µM; IC50 [14]: 1.55 µM; IC50 [15]: 0.687 µM; IC50 [16]: 15.4 µM; IC50 [17]: 1.35 µM; IC50 [7]: 7.12 µM
250 | 9.4 | 0 | 0 | 0 | 6.6 | N=C(N)Nc1ccc(CNc2c(-c3cccnc3)nc3ccccn23)cc1 | inhibition [5]: 24.6%; inhibition [11]: 3.3%
200 | – | – | – | – | – | N=C(N)NCCCCNc1cnc2ccccn12 | –
8.67 | – | – | – | 0 | – | N=C(N)c1ccc(/C=C2/N=C(c3ccccc3)OC2=O)cc1 | IC50 [13]: 6.47 µM; IC50 [14]: 0.34 µM; IC50 [15]: 56.1 µM; IC50 [16]: 68.5 µM; IC50 [17]: 1.34 µM; IC50 [7]: 3.18 µM
– | 0 | 0 | 0 | 0 | 0 | N=C(N)Nc1ccccc1 | inhibition [5]: 0%; inhibition [11]: 38.8%
63.9 | – | – | – | – | – | CCc1ccc(-c2nc3ccccn3c2NCc2ccc(NC(=N)N)cc2)cc1 | –
125 | – | – | – | – | – | N=C(N)Nc1ccc(CNc2c(-c3ccc(F)cc3)nc3ccccn23)cc1 | –
